Measured values: ChEMBL document CHEMBL1681746, “N-benzylimidazole carboxamides as potent, orally active stearoylCoA desaturase-1 inhibitors” (Bioorg Med Chem Lett, 2011)

Key:
[1] = target: T1, Acyl-CoA desaturase 1 (Rattus norvegicus, UniProt P07308); experiment: Inhibition of rat liver SCD1 using [3H]-stearoylCoA
T1 sequence (P07308 whole entry): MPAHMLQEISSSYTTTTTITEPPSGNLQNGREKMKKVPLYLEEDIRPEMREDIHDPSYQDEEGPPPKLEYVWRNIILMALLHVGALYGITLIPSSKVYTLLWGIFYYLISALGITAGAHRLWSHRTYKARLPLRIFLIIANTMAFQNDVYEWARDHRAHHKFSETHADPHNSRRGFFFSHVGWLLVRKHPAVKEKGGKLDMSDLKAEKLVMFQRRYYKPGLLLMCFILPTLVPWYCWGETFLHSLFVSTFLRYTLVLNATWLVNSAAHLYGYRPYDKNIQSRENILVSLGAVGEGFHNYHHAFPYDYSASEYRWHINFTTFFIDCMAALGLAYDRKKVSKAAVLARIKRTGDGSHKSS

[2] = target: T2, Stearoyl-CoA desaturase (Homo sapiens, UniProt O00767); experiment: Inhibition of human SCD1
T2 sequence (O00767 whole entry): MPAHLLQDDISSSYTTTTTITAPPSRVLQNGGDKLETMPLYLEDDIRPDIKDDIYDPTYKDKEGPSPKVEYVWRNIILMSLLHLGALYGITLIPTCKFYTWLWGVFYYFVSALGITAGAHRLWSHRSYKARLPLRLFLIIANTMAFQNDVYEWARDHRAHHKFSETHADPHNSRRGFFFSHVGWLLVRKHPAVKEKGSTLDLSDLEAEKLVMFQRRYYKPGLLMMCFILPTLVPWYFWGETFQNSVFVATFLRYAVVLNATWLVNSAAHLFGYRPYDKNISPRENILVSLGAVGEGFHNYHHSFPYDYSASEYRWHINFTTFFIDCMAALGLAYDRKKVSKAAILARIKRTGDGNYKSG
Summary of the method: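 Orthogonal assay using tritiated stearoylCoA substrate and human liver microsomes as enzyme source; IC₅₀ determined.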

[3] = Half life in po dosed in rat; assay type: ADME, organism-based; conditions: in vivo
[4] = Oral bioavailability in rat; assay type: ADME, organism-based; conditions: in vivo
[5] = Intrinsic clearance in human liver microsomes assessed per mg of protein; assay type: ADME, Microsome
[6] = Clearance in rat; assay type: ADME, organism-based; conditions: in vivo
[7] = Volume of distribution at steady state in rat; assay type: ADME, organism-based; conditions: in vivo, read-out: Vdss
[8] = system: Plasma; experiment: Free plasma concentration in Sprague-Dawley rat plasma at 1 mg/kg, po; assay type: ADME, organism-based; design: dose 1 mg/kg, route oral; conditions: in vivo
[9] = system: Rattus norvegicus; experiment: Reduction of desaturation index in low essential fatty acid diet model of Sprague-Dawley rat plasma at 1 mg/kg, po after 3 hrs; assay type: functional; design: scale not given: the % may be the effect or the level left
Summary of the method: (§1)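 Sprague–Dawley rats, n = 8 per dose group, fasted 20 h, then fed low essential fatty acid (LEFA) diet for 24 h. Next day dosed po in 0.5% methylcellulose vehicle. Plasma taken 3 h post dose. Stearic and oleic acid extracted from plasma and quantitated by LC/MS. DI = total oleic:stearic acid ratio; % reduction relative to vehicle group.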

[10] = system: Rattus norvegicus; experiment: Toxicity in low essential fatty acid diet model of Sprague-Dawley rat ocular tissue assessed as red eye formation at 1 to 30 mg/kg, po after 27 hrs; assay type: organism-based; design: dose 1-30 mg/kg, route oral; conditions: in vivo
Summary of the method: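 LEFA-diet Sprague–Dawley rats (n = 8/group) dosed po in 0.5% methylcellulose with plasma sampled at 3 h. Animals then held for observation. Ocular tissues (red eyes) assessed at 27 h post-dose.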

[11] = system: Rattus norvegicus; experiment: Reduction of desaturation index in po dosed low essential fatty acid diet model of Sprague-Dawley rat plasma after 3 hrs; assay type: functional, organism-based; summary of the method: as §1
[12] = Genotoxicity in Salmonella Typhimurium by Ames test; assay type: toxicity; conditions: salmonella enterica subsp. enterica serovar typhimurium
[13] = system: Rattus norvegicus; experiment: Reduction of desaturation index in low essential fatty acid diet model of Sprague-Dawley rat plasma at 10 mg/kg, po after 3 hrs; assay type: functional; design: scale not given: the % may be the effect or the level left; summary of the method: as §1
[14] = target: Cytochrome P450 2C19 (Homo sapiens, UniProt P33261); experiment: Inhibition of CYP2C19; assay type: ADME
Sequence of Cytochrome P450 2C19 (P33261 whole entry): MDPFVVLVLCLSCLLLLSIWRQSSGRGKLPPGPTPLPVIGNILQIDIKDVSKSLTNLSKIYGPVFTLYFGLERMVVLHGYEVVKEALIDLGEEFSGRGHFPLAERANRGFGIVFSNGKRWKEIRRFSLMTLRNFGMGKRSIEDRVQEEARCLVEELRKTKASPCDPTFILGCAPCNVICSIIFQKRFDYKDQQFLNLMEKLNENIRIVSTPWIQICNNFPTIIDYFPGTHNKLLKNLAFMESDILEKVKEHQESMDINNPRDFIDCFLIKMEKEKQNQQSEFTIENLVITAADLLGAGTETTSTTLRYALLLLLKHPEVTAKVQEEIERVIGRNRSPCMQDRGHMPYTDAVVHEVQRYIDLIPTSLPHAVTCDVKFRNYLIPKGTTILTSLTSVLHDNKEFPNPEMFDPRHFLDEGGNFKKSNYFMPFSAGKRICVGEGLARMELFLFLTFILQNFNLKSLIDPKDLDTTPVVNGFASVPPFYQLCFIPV

[15] = target: T3, Cytochrome P450 1A2 (Homo sapiens, UniProt P05177); experiment: Inhibition of CYP1A2; assay type: ADME
T3 sequence (P05177 whole entry): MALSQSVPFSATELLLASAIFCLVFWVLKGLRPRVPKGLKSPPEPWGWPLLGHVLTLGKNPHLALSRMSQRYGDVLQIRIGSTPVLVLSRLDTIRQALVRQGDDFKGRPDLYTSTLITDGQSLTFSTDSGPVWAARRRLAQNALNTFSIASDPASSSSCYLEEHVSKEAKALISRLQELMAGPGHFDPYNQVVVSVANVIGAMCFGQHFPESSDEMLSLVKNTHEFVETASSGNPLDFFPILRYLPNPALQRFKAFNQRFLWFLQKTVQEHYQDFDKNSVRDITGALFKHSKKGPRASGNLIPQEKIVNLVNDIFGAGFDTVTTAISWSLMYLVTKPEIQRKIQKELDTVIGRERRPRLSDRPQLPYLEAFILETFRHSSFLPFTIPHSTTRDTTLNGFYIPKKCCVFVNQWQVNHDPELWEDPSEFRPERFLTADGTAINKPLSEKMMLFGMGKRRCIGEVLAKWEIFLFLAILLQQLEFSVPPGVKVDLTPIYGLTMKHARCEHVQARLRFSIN

[16] = system: Plasma; experiment: Drug level in Sprague-Dawley rat plasma at 10 mg/kg, po; assay type: ADME, organism-based; design: dose 10 mg/kg, route oral; conditions: in vivo
Summary of the method: (§2)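 Sprague–Dawley rats, n = 8 per dose group, fasted 20 h, then LEFA diet 24 h. Next day given po doses of 1, 10 or 30 mg/kg in 0.5% methylcellulose. Total drug concentration measured in plasma sampled 3 h post dose.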

[17] = system: Rattus norvegicus; experiment: Reduction of desaturation index in low essential fatty acid diet model of Sprague-Dawley rat plasma at 30 mg/kg, po after 3 hrs; assay type: functional; design: scale not given: the % may be the effect or the level left; summary of the method: as §1
[18] = system: Plasma; experiment: Drug level in Sprague-Dawley rat plasma at 30 mg/kg, po; assay type: ADME, organism-based; design: dose 30 mg/kg, route oral; conditions: in vivo; summary of the method: as §2
[19] = target: Voltage-gated inwardly rectifying potassium channel KCNH2 (Homo sapiens, UniProt Q12809); experiment: Inhibition of human ERG by patch clamp assay
Sequence of Voltage-gated inwardly rectifying potassium channel KCNH2 (Q12809 whole entry): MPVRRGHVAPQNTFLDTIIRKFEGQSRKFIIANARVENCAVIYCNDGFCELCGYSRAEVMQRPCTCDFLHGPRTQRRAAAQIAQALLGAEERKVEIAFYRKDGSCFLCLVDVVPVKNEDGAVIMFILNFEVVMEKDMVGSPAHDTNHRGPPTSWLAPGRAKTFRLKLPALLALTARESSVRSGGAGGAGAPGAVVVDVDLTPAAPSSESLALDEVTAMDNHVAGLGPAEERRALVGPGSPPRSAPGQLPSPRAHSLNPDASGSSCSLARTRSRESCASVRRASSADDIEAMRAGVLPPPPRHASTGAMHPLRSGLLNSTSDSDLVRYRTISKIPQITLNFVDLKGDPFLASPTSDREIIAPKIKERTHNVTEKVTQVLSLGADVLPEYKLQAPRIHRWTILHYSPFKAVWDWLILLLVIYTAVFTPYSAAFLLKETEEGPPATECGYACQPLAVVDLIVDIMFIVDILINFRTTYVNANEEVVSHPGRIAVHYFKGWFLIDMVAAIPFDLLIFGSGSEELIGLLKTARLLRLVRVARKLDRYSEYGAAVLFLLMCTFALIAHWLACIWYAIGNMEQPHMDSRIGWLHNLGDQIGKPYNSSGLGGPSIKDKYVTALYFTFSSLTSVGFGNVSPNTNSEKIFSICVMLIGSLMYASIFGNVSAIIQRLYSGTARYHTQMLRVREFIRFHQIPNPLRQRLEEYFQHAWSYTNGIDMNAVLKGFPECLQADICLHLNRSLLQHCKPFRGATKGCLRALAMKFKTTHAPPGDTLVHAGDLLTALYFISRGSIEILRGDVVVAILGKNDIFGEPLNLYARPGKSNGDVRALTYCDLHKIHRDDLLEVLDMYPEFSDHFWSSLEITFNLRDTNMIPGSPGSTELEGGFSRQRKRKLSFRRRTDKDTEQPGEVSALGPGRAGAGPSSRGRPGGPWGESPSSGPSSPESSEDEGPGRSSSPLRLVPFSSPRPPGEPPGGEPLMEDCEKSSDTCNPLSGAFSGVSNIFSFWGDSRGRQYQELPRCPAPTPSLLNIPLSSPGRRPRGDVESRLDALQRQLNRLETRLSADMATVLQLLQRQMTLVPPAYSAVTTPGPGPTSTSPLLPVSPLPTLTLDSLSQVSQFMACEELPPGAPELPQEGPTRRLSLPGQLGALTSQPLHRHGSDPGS

[20] = target: Cytochrome P450 2C9 (Homo sapiens, UniProt P11712); experiment: Inhibition of CYP2C9; assay type: ADME
Sequence of Cytochrome P450 2C9 (P11712 whole entry): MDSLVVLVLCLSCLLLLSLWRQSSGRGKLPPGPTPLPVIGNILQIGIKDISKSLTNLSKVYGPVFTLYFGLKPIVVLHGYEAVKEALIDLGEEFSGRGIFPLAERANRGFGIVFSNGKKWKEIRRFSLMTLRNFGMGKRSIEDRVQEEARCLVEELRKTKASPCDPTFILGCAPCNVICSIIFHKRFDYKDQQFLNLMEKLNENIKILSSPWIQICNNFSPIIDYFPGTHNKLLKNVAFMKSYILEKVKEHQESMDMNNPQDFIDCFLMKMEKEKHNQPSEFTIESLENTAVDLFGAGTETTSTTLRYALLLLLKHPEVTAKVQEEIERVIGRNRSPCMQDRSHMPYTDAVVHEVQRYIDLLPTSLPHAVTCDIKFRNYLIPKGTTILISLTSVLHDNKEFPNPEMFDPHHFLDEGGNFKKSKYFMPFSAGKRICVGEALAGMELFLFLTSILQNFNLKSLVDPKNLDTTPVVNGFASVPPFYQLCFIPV

[21] = system: Plasma; experiment: Free plasma concentration in Sprague-Dawley rat plasma at 30 mg/kg, po; assay type: ADME, organism-based; design: dose 30 mg/kg, route oral; conditions: in vivo
[22] = target: Cytochrome P450 2D6 (Homo sapiens, UniProt P10635); experiment: Inhibition of CYP2D6; assay type: ADME
Sequence of Cytochrome P450 2D6 (P10635 whole entry): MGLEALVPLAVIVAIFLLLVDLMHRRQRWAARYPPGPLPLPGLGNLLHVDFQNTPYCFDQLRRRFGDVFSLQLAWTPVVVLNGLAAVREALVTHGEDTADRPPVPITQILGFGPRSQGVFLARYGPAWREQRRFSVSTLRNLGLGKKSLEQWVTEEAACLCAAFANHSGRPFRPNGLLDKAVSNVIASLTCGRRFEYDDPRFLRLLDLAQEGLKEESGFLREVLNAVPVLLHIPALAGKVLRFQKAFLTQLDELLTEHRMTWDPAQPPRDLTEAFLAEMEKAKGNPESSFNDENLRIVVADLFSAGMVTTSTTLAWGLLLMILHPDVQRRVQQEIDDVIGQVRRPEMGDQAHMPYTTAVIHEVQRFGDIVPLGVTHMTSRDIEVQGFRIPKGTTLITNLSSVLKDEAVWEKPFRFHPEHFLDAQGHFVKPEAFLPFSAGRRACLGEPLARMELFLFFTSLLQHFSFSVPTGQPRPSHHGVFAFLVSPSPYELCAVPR

[23] = target: Cytochrome P450 3A4 (Homo sapiens, UniProt P08684); experiment: Inhibition of CYP3A4; assay type: ADME
Sequence of Cytochrome P450 3A4 (P08684 whole entry): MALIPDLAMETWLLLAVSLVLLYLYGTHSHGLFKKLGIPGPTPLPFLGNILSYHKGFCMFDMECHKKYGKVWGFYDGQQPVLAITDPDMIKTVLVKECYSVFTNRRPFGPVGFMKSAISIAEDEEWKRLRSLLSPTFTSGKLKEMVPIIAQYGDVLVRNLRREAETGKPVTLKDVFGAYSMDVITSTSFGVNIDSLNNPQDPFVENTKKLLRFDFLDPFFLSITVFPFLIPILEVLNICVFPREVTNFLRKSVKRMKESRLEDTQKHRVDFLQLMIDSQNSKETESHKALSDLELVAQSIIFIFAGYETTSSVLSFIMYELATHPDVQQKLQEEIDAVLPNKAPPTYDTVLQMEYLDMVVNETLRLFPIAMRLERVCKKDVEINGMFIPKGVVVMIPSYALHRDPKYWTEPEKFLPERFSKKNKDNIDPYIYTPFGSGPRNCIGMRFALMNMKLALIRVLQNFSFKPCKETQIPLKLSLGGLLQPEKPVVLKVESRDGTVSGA

[24] = system: Plasma; experiment: Drug level in Sprague-Dawley rat plasma at 1 mg/kg, po; assay type: ADME, organism-based; design: dose 1 mg/kg, route oral; conditions: in vivo; summary of the method: as §2
[25] = Intrinsic clearance in rat liver microsomes assessed per mg of protein; assay type: ADME, Microsome
[26] = system: Plasma; experiment: Free plasma concentration in Sprague-Dawley rat plasma at 10 mg/kg, po; assay type: ADME, organism-based; design: dose 10 mg/kg, route oral; conditions: in vivo
[27] = target: hERG (Homo sapiens, UniProt Q12809); experiment: Displacement of [3H]-dofetilide from human ERG at 10 uM; conditions: probe [3H]-dofetilide
Sequence of hERG (Q12809 whole entry): as the sequence (Q12809 whole entry) above
Summary of the method: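 Dofetilide binding assay; percent inhibition measured at […] test concentration.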

[28] = target: CYP2D6 (Homo sapiens, UniProt P10635); experiment: Inhibition of CYP2D6 at 3 uM; assay type: ADME
Sequence of CYP2D6 (P10635 whole entry, canonical isoform): as the sequence (P10635 whole entry) above
Summary of the method: (§3)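 Percent inhibition of each CYP isoform (1A2, 2C9, 2D6, 3A4) measured at […] test concentration.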

[29] = target: CYP3A4 (Homo sapiens, UniProt P08684); experiment: Inhibition of CYP3A4 at 3 uM; assay type: ADME; summary of the method: as §3
Sequence of CYP3A4 (P08684 whole entry): as the sequence (P08684 whole entry) above

[30] = target: T1, Acyl-CoA desaturase 1; experiment: Inhibition of rat liver SCD1 assessed as formation of deuterated oleoylCoA by HTMS assay
Summary of the method: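 Rat liver microsomes as enzyme source. RapidFire high-throughput mass spectrometry quantitates deuterated oleoylCoA formed from deuterated stearoylCoA substrate.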

[31] = target: T4, CYP1A2 (Homo sapiens, UniProt P05177); experiment: Inhibition of CYP1A2 at 3 uM; assay type: ADME; summary of the method: as §3
T4 sequence (P05177 whole entry): T3 sequence (P05177 whole entry)

[32] = Apparent permeability of the compound by PAMPA; assay type: ADME
[33] = target: CYP2C9 (Homo sapiens, UniProt P11712); experiment: Inhibition of CYP2C9 at 3 uM; assay type: ADME; summary of the method: as §3
Sequence of CYP2C9 (P11712 whole entry): as the sequence (P11712 whole entry) above

`Cn1ccc(NC(=O)c2cn(Cc3ccc(Cl)c(C(F)(F)F)c3)cn2)n1` showed an IC50 [1] of 16 nM.

`Cn1ncc(NC(=O)c2cn(Cc3cccc(C(F)(F)F)c3)cn2)n1` gave an IC50 [1] of 25 nM.

Compound `Cn1ccc(NC(=O)c2cn(Cc3cccc(Cl)c3)cn2)n1` has an IC50 [1] of 57 nM.

In the case of `Cn1ccc(NC(=O)c2cn(Cc3cccc(OC(F)(F)F)c3)cn2)n1`, the IC50 [1] is reported as 32 nM and the IC50 [2] is reported as 88 nM.

`Cn1ccc(NC(=O)c2cn(CC3(CC4CC4)CCC3)cn2)n1` gave an IC50 [1] of 101 nM.

In the case of `Cn1cnc(NC(=O)c2cn(Cc3ccc(Cl)c(C(F)(F)F)c3)cn2)n1`, the IC50 [1] is reported as 63 nM.

`Cn1ccc(NC(=O)c2cnn(Cc3ccc(Cl)c(C(F)(F)F)c3)c2)n1` gave a half-life [3] of 1.3 h, a bioavailability [4] of 66% and an IC50 [1] of 63 nM. For the same compound, the microsomal CLint [5] was 25.9 µL/min/mg, the clearance [6] was 30 mL/min/kg and the Vd [7] was 0.7 L/kg.

With `Cc1c(C(=O)Nc2ccn(C)n2)ncn1Cc1cccc(C(F)(F)F)c1` the “Cp(f)” value [8] was 17.6 nM, the half-life [3] was 2.3 h and the Activity [9] was 55%. The Activity [10] was “Toxic”, the bioavailability [4] was 52% and the Activity [11] was “Dose-dependent effect”. The Activity [12] was “Non-toxic”, the Activity [13] was 85% and the IC50 [14] was > 30000 nM. For the same compound, the IC50 [15] was > 30000 nM, the IC50 [1] was 11.8 nM and the Drug uptake [16] was 1703 ng/mL. The Activity [17] was 84%, the Drug uptake [18] was 6491 ng/mL and the microsomal CLint [5] was < 8 µL/min/mg. The IC50 [19] was 28900 nM, the IC50 [20] was > 30000 nM and the “Cp(f)” value [21] was 2035 nM. The IC50 [22] was > 30000 nM, the IC50 [23] was > 30000 nM and the clearance [6] was 43 mL/min/kg. For the same compound, the Vd [7] was 4.5 L/kg, the Drug uptake [24] was 56.8 ng/mL and the microsomal CLint [25] was < 18 µL/min/mg. For the same compound, the “Cp(f)” value [26] was 533.5 nM.

Compound `CC(=O)NCCNC(=O)c1cn(Cc2ccc(F)c(C(F)(F)F)c2)cn1` has an IC50 [1] of 2750 nM.

With `Cn1ccc(NC(=O)c2cn(Cc3cccc(C(F)(F)F)c3)cn2)n1` the IC50 [1] was 11 nM, the microsomal CLint [5] was < 8 µL/min/mg and the clearance [6] was 463 mL/min/kg. It also gave a Vd [7] of 8.1 L/kg.

`Cn1ccc(NC(=O)c2cn(CCc3ccccc3Cl)cn2)n1` showed an IC50 [1] of 126 nM.

`Cn1ccc(NC(=O)c2ccn(Cc3cccc(C(F)(F)F)c3)n2)n1` gave an IC50 [1] of 2140 nM.

`Cn1ccc(NC(=O)c2ncn(Cc3cccc(C(F)(F)F)c3)n2)n1` gave an IC50 [1] of 113 nM.

In the case of `Cn1ccc(NC(=O)c2cn(Cc3ccc(Cl)c(C(F)(F)F)c3)nn2)n1`, the IC50 [1] is reported as 33 nM, the microsomal CLint [5] is reported as < 8 µL/min/mg and the clearance [6] is reported as 641 mL/min/kg. The Vd [7] was 10.2 L/kg.

With `Cc1c(C(=O)N=C(N)N)ncn1Cc1ccc(Cl)cc1` the inhibition at 10 µM [27] was 64%, the inhibition at 3 µM [28] was < 1% and the inhibition at 3 µM [29] was < 1%. It also gave an IC50 [30] of 68 nM, an IC50 [1] of 94 nM and a microsomal CLint [5] of 15.5 µL/min/mg. The inhibition at 3 µM [31] was < 1%, the Papp [32] was 2.6 ×10⁻⁶ cm/s and the microsomal CLint [25] was 74.1 µL/min/mg. For the same compound, the inhibition at 3 µM [33] was < 1% and the IC50 [2] was 217 nM.
